17 compounds from ChEMBL document CHEMBL1122231, “Synthesis, benzodiazepine receptor binding, and anticonvulsant activity of 2,3-dihydro-3-oxo-5H-pyrido[3,4-b][1,4]benzothiazine-4-carbonitriles” (J Med Chem, 1983) can be followed below.

In assay [1] the target is GABA-A receptor; anion channel. Briefly: Inhibition of binding of tritiated 3[H]diazepam radioligand to rat brain homogenates. In kind it is tissue-based. In outline: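 Rat brain membranes incubated with [3H]diazepam (final 4 μM) and six to eight concentrations of test drug, 30 °C for 10 min, then 4 °C for 20 min. Reactions were stopped by vacuum filtration through glass-fiber filters. Nonspecific binding was defined with 4 μM unlabeled diazepam. IC50 is the concentration giving 50% inhibition of [3H]diazepam binding to membranes.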

Assay [2] has as its system Mus musculus. The experiment in a line: Inhibition of pentylenetetrazole (PTZ) induced convulsions in mice at 100 mg/kg after 60 min; 2/10. In kind it is functional.
Assay [3] relates to Mus musculus. Briefly: Inhibition of pentylenetetrazole (PTZ) induced convulsions in mice at 4 mg/kg after 30 min; 0/10. The assay is classed as functional.
Assay [4] concerns Mus musculus. Briefly: Inhibition of pentylenetetrazole (PTZ) induced convulsions in mice at 64 mg/kg after 30 min; 5/10. The assay is classed as functional.
Assay [5] concerns Mus musculus. The experiment in a line: Inhibition of pentylenetetrazole (PTZ) induced convulsions in mice at 10 mg/kg after 60 min; 0/10. The assay is classed as functional.
The subject of assay [6] is Mus musculus. The experiment in a line: Inhibition of pentylenetetrazole (PTZ) induced convulsions in mice at 10 mg/kg after 60 min; 3/10. In kind it is functional.
Assay [7] concerns Mus musculus. The experiment in a line: Inhibition of pentylenetetrazole (PTZ) induced convulsions in mice at 100 mg/kg after 60 min; 8/10. The assay is classed as functional.
Assay [8] relates to Mus musculus. The experiment in a line: Inhibition of pentylenetetrazole (PTZ) induced convulsions in mice at 10 mg/kg after 60 min. In kind it is functional. As to conditions: 1 h.
Assay [9] relates to Mus musculus. The experiment in a line: Inhibition of pentylenetetrazole (PTZ) induced convulsions in mice at 64 mg/kg after 30 min; 1/10. In kind it is functional.
The test system of assay [10] is Mus musculus. Briefly: Inhibition of pentylenetetrazole (PTZ) induced convulsions in mice at 10 mg/kg after 60 min; 1/10. The assay is classed as functional.
Assay [11] relates to Mus musculus. The experiment in a line: Inhibition of pentylenetetrazole (PTZ) induced convulsions in mice at 64 mg/kg after 60 min; 2/10. In kind it is functional.
In assay [12] the test system is Mus musculus. Briefly: Inhibition of pentylenetetrazole (PTZ) induced convulsions in mice at 100 mg/kg after 60 min; 6/10. The assay is classed as functional.
The test system of assay [13] is Mus musculus. Briefly: Inhibition of pentylenetetrazole (PTZ) induced convulsions in mice at 64 mg/kg after 30 min; 2/10. The assay is classed as functional.
The subject of assay [14] is Mus musculus. Briefly: Minimum effective dose after intraperitoneal administration. In kind it is functional. Particulars: ip, read-out: MED.
Assay [15] concerns Mus musculus. The experiment in a line: Inhibition of pentylenetetrazole (PTZ) induced convulsions in mice at 64 mg/kg after 60 min; 1/10. The assay is classed as functional.
The subject of assay [16] is Mus musculus. Briefly: Inhibition of pentylenetetrazole (PTZ) induced convulsions in mice at 64 mg/kg after 30 min; 4/10. In kind it is functional.
In assay [17] the test system is Mus musculus. Briefly: Inhibition of pentylenetetrazole (PTZ) induced convulsions in mice at 4 mg/kg after 30 min. The assay is classed as functional. Particulars: 0.5 h.
For assay [18], the system named is Mus musculus. The experiment in a line: Inhibition of pentylenetetrazole (PTZ) induced convulsions in mice at 4 mg/kg after 30 min; 1/10. The assay is classed as functional.
For assay [19], the system named is Mus musculus. The experiment in a line: Inhibition of pentylenetetrazole (PTZ) induced convulsions in mice at 64 mg/kg after 60 min; 7/10. The assay is classed as functional.
For assay [20], the system named is Mus musculus. Briefly: Inhibition of pentylenetetrazole (PTZ) induced convulsions in mice at 4 mg/kg after 30 min; 2/10. In kind it is functional.
Assay [21] deals with Mus musculus. The experiment in a line: Inhibition of pentylenetetrazole (PTZ) induced convulsions in mice at 64 mg/kg after 30 min; 0/10. In kind it is functional.
Assay [22] deals with Mus musculus. The experiment in a line: Inhibition of pentylenetetrazole (PTZ) induced convulsions in mice at 64 mg/kg after 60 min; 0/10. The assay is classed as functional.
In assay [23] the test system is Mus musculus. The experiment in a line: Inhibition of pentylenetetrazole (PTZ) induced convulsions in mice at 64 mg/kg after 60 min; 10/10. The assay is classed as functional.

`N#Cc1c(O)ncc2c1Nc1ccc(Br)cc1S2`: the half-maximal inhibitory concentration (IC50) in assay [1] worked out at 8000 nM. Also, the “No. of mice protected” value in [2] turned out to be 2; in assay [3] it was 0; in [4] it was 5; in assay [5], 0.

As to `N#Cc1c(O)ncc2c1Nc1ccccc1[S+]2[O-]` (stereo unspecified), the entries for the “No. of mice protected” value in [6] and in [7] were 3 and 8, respectively. Besides, the half-maximal inhibitory concentration (IC50) in assay [1] was 4250 nM. The 50% effect level in assay [8] (ED50) was put at a dose of 41 mg/kg.

In assay [1], `Cc1nc(O)c(C#N)c2c1Sc1ccccc1N2` gave a half-inhibitory concentration (IC50) of 1700 nM. Besides, the “No. of mice protected” value worked out at 2 in assay [2], 0 in assay [3] and 1 in [9].

In assay [1], `N#Cc1c(O)ncc2c1Nc1ccc([N+](=O)[O-])cc1S2` returned an IC50 of 800 nM. The “No. of mice protected” value in [2] was 2; in assay [3] it was 0; in assay [10], 1.

`COc1cc2c(cc1OC)Sc1cnc(O)c(C#N)c1N2`: the IC50 in assay [1] came out at 100000 nM. In addition, the figures for the “No. of mice protected” value in assay [11] and in assay [10] were 2 and 1, respectively.

Turning to `N#Cc1c(O)ncc2c1Nc1cc(Cl)ccc1[S+]2[O-]` (stereo unspecified), the “No. of mice protected” value is listed as 6 in assay [12], 2 in assay [13], 0 in assay [3] and 0 in [5]. In assay [1], this compound returned an IC50 of 35000 nM.

For the compound `N#Cc1c(O)ncc2c1Nc1ccccc1S2`, the minimal effective dose in assay [14] is 60 mg/kg. In [1], this compound showed an IC50 of 450 nM. For the same compound, the “No. of mice protected” value in assay [15] is listed as 1; in assay [16] it was 4; in [3], 0; in [5], 0. In addition, in assay [17], it took a dose of 62 mg/kg to reach the 50% effect level (ED50).

On to `N#Cc1c(O)ncc2c1Nc1ccccc1S2(=O)=O`, for which the results for the “No. of mice protected” value in [18], in assay [13] and in [11] were 1, 2 and 2, respectively. Besides, in assay [1], the IC50 worked out at 11000 nM.

Turning to `N#Cc1c(O)ncc2c1Nc1ccc(Cl)cc1S2(=O)=O`, the “No. of mice protected” value came to 1 in assay [18] and 5 in assay [4]. For the same compound, the IC50 in [1] was found to be 634 nM.

Regarding `CN1c2ccccc2Sc2cn(C)c(=O)c(C#N)c21`, the IC50 in [1] turned out to be 100000 nM. Besides, the “No. of mice protected” value in assay [3] was 0; in [4], 5.

For the compound `N#Cc1c(O)ncc2c1Nc1ccc(Cl)cc1S2`, the IC50 in assay [1] came out at 320 nM. In addition, in assay [2], the “No. of mice protected” value came out at 2.

With `N#Cc1c(O)ncc2c1Nc1ccc(N)cc1S2`, the IC50 in [1] came to 910 nM. In addition, the “No. of mice protected” value came out at 7 in [19], 5 in assay [4] and 2 in assay [20].

For the compound `N#Cc1c(O)ncc2c1Nc1cc(Cl)ccc1S2(=O)=O`, the “No. of mice protected” value is recorded as 1 in [18] and 2 in assay [13]. The IC50 in assay [1] stood at 7600 nM.

`CN1c2ccccc2Sc2cnc(O)c(C#N)c21` returned an IC50 in [1] of 314 nM. The “No. of mice protected” value in [3], in [21] and in [22] was 0 in each case.

In turn, `Cn1cc2c(c(C#N)c1=O)Nc1ccccc1S2` yielded a concentration for half-maximal inhibition (IC50) in [1] of 17000 nM. Further, the figures for the “No. of mice protected” value in [2], in [3] and in [9] were 2, 0 and 1, respectively.

`CNC1=Nc2ccc(Cl)cc2C(c2ccccc2)=[N+]([O-])C1` [CHLORDIAZEPOXIDE] showed an IC50 in assay [1] of 442 nM. In assay [17], this compound yielded an ED50 of 1.25 mg/kg.

In turn, `N#Cc1c(O)ncc2c1Nc1cc(Cl)ccc1S2` gave an IC50 in assay [1] of 400 nM. Also, the “No. of mice protected” value in assay [23] is recorded as 10; in assay [10], 1. In addition, the ED50 came to 32 mg/kg in assay [8] and 26 mg/kg in assay [17].

As a reminder, the IC50 is the midpoint of a concentration-inhibition curve. For orientation: ED50 means the midpoint of the dose-response relation. Read a low ED50 as an effect at a small dose.
